Target: T1, NAD-dependent protein deacetylase sirtuin-2 (Homo sapiens, UniProt Q8IXJ6)
T1 sequence (Q8IXJ6 whole entry): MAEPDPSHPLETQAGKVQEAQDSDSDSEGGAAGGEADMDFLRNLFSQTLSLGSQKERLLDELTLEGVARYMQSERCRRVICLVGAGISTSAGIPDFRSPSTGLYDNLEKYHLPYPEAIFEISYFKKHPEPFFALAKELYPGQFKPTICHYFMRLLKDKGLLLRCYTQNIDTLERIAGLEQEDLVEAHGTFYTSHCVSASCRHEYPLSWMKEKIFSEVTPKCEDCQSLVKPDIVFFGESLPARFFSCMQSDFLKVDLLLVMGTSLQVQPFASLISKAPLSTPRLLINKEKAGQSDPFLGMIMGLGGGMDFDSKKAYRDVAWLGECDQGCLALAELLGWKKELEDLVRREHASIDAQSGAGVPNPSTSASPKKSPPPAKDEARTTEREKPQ
Assay: Inhibition of recombinant GST-tagged SIRT2 at 200 uM after 1 hr by Fluor de Lys-based fluorescence assay
In short: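 Single-point Fluor de Lys test at 200 μM: GST-SIRT1 (40 μM KI177 substrate) or GST-SIRT2 (138 μM KI179 substrate), 500 μM NAD+, BSA-supplemented buffer, 5 min rt preincubation, enzyme-started 1 h at 37 °C. Developer with 2 mM nicotinamide 45 min 37 °C; fluorescence ex 355/em 460 nm. Percent inhibition ± standard deviation.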

Inhibition [%]	SMILES
2	CC(=S)NCCCC[C@H](N)C(=O)N[C@@H](C)C(=O)O
22.4	CC(=S)NCCCC[C@H](NC(=O)[C@H](N)Cc1ccccc1)C(=O)N[C@@H](C)C(=O)O
57.2	CC(=S)NCCCC[C@H](NC(=O)OCc1ccccc1)C(=O)NC1CCCCC1

— BindingDB's records for doi:10.1021/jm200590k (University of Eastern Finland, 2011)
